Laboratory results published in ChEMBL document CHEMBL3352788, “Characterization of selective exosite-binding inhibitors of matrix metalloproteinase 13 that prevent articular cartilage degradation in vitro” (J Med Chem, 2014).

Tests used:
Caspase-7 (Homo sapiens) = biological target: T1, Caspase-7 (Homo sapiens) (UniProt P55210); assay: Inhibition of recombinant human caspase 7 using DEVDAA substrate at up to 5 uM after 3 hrs
T1 sequence (whole entry): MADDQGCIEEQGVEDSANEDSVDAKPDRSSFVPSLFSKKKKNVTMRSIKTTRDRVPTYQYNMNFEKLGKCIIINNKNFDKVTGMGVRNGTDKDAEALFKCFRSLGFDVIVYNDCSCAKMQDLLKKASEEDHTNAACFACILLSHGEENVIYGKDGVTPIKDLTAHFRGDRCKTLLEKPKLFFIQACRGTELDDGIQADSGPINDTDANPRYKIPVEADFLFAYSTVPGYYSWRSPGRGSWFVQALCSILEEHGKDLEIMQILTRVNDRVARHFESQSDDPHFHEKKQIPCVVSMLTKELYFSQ
Outline: (§1)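 Outsourced microfluidic protease panel. Compound was preincubated with each protease for 30 min at 25 °C, then peptide substrate was added for 3 h at 25 °C and quenched with SDS/EDTA/iodoacetate. Substrate-to-product conversion was measured on LabChip. Compounds were tested singly in a 12-point 3-fold dilution series, top 20 μM (5 μM for two reference compounds).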

Caspase-3 (Homo sapiens) = biological target: T2, Caspase-3 (Homo sapiens) (UniProt P42574); assay: Inhibition of recombinant human caspase 3 using DEVDAA substrate at up to 5 uM after 3 hrs; outline: as §1
T2 sequence (whole entry): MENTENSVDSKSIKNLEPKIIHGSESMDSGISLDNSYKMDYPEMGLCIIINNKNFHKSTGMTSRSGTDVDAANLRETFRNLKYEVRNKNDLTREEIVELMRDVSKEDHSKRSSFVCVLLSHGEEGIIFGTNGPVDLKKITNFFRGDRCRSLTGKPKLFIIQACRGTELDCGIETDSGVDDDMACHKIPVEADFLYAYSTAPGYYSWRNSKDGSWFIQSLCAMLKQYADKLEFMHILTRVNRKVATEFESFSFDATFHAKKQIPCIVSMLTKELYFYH

[1] = biological target: Cathepsin S (Homo sapiens) (UniProt P25774); assay: Inhibition of recombinant human cathepsin S using RTLTAK substrate at up to 5 uM after 3 hrs
Cathepsin S (Homo sapiens), sequence (P25774 115-331 limits assumed): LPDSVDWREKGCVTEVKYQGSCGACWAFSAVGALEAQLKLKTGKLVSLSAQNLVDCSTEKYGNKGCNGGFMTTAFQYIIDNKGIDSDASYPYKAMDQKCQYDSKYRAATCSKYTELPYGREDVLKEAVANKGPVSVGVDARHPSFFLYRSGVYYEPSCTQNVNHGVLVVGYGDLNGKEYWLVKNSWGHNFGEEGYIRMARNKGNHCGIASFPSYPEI
Outline: (§2)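 In this microfluidic protease panel, enzyme and compound were preincubated 30 min at 25 °C. The peptide substrate was added and the reaction was incubated 3 h at 25 °C, then quenched (SDS, EDTA, iodoacetate). Activity was read as % substrate converted to product. Dose–response was singlicate, 12-point 3-fold dilutions spanning 5 μM to 0.028 nM. IC50 was the concentration leaving 50% activity relative to no-compound control.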

[2] = biological target: Prothrombin (Homo sapiens) (UniProt P00734); assay: Inhibition of recombinant human thrombin using PRTLT substrate at up to 5 uM after 3 hrs; outline: as §2
[3] = biological target: Procathepsin L (Homo sapiens) (UniProt P07711); assay: Inhibition of recombinant human cathepsin L using GGALRAG substrate at up to 20 uM after 3 hrs
Procathepsin L (Homo sapiens), sequence (P07711 114-333 limits assumed): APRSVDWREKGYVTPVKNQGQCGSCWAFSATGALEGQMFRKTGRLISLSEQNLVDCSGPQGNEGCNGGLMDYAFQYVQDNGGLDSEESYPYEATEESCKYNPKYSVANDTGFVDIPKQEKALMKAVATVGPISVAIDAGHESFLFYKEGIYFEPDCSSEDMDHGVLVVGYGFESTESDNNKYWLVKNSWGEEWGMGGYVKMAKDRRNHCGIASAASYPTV
Outline: (§3)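 Each protease was preincubated 30 min at 25 °C with compound in its assay buffer. Peptide substrate was then added and the reaction ran 3 h at 25 °C before quenching with SDS/EDTA/iodoacetate. Substrate-to-product conversion (%) was read by microfluidic electrophoresis. Compounds were tested in singlicate as 12-point 3-fold dilutions from 20 μM to 0.1 nM. IC50 was taken as the concentration giving 50% of no-compound control activity.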

[4] = biological target: Macrophage metalloelastase (Homo sapiens) (UniProt P39900); assay: Inhibition of recombinant human MMP-12 using GRIGFL substrate up to 20 uM; outline: as §1
Macrophage metalloelastase (Homo sapiens), sequence (P39900 106-470 limits assumed): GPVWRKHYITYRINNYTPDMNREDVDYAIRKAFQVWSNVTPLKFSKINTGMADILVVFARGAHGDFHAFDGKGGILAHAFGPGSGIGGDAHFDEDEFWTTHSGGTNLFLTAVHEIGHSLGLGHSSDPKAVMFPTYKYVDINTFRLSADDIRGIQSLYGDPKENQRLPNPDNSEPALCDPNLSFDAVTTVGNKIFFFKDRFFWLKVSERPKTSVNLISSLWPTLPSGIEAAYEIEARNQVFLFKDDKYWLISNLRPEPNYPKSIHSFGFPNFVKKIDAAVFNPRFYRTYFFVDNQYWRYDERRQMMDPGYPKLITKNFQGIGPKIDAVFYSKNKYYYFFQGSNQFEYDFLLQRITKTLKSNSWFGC

Collagenase 3 [5] = biological target: T3, Collagenase 3 (Homo sapiens, UniProt P45452); assay: Inhibition of full-length recombinant human MMP-13 assessed as bovine type-2 collagen hydrolysis after 22 hrs by fluorescence assay
Caspase-6 (Homo sapiens) = biological target: T4, Caspase-6 (Homo sapiens) (UniProt P55212); assay: Inhibition of recombinant human caspase 6 using VEHDGG substrate at up to 20 uM after 3 hrs; outline: as §1
T4 sequence (whole entry): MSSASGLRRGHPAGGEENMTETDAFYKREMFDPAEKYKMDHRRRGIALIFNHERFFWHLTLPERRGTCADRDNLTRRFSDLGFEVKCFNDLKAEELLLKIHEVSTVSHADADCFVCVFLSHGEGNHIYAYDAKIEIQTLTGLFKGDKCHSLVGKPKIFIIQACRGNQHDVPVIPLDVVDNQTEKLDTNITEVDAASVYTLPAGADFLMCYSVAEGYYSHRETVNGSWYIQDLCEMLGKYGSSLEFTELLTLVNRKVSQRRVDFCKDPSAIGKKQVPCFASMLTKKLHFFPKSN

Cytochrome P450 3A4 = Cytochrome P450 3A4 (Homo sapiens, UniProt P08684); assay: Inhibition of CYP3A4 (unknown origin) using testosterone substrate; format: ADME
Cytochrome P450 3A4, sequence (P08684 whole entry): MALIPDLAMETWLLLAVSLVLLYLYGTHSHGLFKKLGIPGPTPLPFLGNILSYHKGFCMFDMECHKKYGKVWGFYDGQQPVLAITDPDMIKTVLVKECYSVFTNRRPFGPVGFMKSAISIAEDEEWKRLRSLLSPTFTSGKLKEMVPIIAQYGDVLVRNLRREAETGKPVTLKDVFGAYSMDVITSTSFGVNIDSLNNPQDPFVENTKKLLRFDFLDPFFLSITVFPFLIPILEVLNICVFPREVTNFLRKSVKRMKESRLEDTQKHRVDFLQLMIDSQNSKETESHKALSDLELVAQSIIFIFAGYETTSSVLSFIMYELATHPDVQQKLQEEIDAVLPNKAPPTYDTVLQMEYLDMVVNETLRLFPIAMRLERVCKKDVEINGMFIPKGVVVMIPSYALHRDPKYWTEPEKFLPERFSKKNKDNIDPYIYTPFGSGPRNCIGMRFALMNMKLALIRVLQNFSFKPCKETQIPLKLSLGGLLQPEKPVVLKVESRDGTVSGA
Outline: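 Reactions stopped with acetonitrile/0.1% formic acid plus labelled internal standard. Metabolite measured by LC-MS area ratio. IC50 by linear interpolation.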

[6] = biological target: T5, Cathepsin K (Homo sapiens) (UniProt P43235); assay: Inhibition of recombinant human cathepsin K using HHQKLVFFAE substrate at up to 20 uM after 3 hrs; outline: as §1
T5 sequence (whole entry): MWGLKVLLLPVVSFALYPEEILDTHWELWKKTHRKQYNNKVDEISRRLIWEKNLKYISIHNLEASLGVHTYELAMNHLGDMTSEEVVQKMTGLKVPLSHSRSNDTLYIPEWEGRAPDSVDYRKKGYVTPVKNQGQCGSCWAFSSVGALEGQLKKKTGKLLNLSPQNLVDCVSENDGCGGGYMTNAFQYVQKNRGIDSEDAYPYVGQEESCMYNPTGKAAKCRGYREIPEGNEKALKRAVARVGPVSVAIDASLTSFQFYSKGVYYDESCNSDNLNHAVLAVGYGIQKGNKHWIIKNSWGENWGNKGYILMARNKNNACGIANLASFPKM

Collagenase 3 [7] = biological target: T3, Collagenase 3; assay: Non-competitive inhibition of full-length recombinant human MMP-13 assessed as fTHP-15 substrate hydrolysis
Furin (Homo sapiens) = Furin (Homo sapiens) (UniProt P09958); assay: Inhibition of recombinant human furin using RRVKRSLD substrate at up to 20 uM after 3 hrs; outline: as §3
Furin (Homo sapiens), sequence (P09958 whole entry): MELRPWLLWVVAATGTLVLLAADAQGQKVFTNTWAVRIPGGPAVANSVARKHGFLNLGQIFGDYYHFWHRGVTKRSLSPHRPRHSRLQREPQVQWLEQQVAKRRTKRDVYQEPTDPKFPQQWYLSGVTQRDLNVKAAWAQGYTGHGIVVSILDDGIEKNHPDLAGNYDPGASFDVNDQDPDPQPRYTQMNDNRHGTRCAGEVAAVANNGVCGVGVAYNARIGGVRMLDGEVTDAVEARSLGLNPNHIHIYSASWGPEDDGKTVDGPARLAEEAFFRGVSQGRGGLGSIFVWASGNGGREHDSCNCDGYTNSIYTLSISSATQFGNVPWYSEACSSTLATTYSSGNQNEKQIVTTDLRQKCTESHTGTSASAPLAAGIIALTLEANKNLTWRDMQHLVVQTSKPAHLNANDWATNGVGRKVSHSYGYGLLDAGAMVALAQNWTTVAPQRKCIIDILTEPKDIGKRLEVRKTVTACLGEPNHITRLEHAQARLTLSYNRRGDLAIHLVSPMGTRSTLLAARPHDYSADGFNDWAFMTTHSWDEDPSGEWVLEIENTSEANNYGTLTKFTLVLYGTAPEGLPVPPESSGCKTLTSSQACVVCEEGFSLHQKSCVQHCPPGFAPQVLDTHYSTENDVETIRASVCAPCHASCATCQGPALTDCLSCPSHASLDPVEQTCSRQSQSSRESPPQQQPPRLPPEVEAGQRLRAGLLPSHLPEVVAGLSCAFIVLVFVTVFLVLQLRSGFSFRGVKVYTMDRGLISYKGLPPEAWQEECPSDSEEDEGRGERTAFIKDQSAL

Collagenase 3 [8] = biological target: T3, Collagenase 3; assay: Inhibition of full-length recombinant human MMP-13 assessed as prevention of bovine type-2 collagen degradation at 10 uM after 18 hrs by cartilage explant assay
Outline: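 Bovine articular cartilage pieces (~3 mm2) were made nonviable by three freeze–thaw cycles in LN2 and trypsin-digested for 4 h to remove aggrecan. They were then incubated with 100 nM MMP-13 ± compound for 18 h at 37 °C, 5% CO2, in triplicate at a single concentration. Released collagen fragments were measured by C1,2C ELISA and normalized to undigested and MMP-13-digested controls.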

Row | inhibition (Caspase-7 (Homo sapiens)) [%] | inhibition (Caspase-3 (Homo sapiens)) [%] | inhibition [1] [%] | inhibition [2] [%] | Structure (SMILES) | inhibition [3] [%] | inhibition [4] [%] | IC50 (Collagenase 3 [5]) [nM] | inhibition (Collagenase 3 [5]) | inhibition (Caspase-6 (Homo sapiens)) [%] | IC50 (Cytochrome P450 3A4) [nM] | inhibition [6] [%] | IC50 (Collagenase 3 [7]) [nM] | inhibition (Furin (Homo sapiens)) [%] | inhibition (Collagenase 3 [8]) [%]
1 | < 10 | < 10 | < 10 | < 10 | Cc1cc(CNC(=O)c2cc(C(=O)NCc3ccc(F)c(C)c3)ncn2)ccc1F |  |  |  |  |  |  |  |  |  | 
2 |  |  |  |  | Oc1nc(SCc2ccc(Cl)cc2)nc2c1CCC2 | < 10 | > 10 | 700 | Dose-dependent effect | < 10 | > 20000 | < 10 | 3400 | < 10 | 
3 |  |  |  |  | COC(=O)c1ccc(CSc2nc3c(c(=O)[nH]2)CCC3)cc1 | < 10 | > 10 | 2300 |  | < 10 | > 20000 | < 10 | 2800 | < 10 | 38
4 | < 10 | < 10 | < 10 | < 10 | Cn1c(=O)n(Cc2ccc(C(=O)O)cc2)c(=O)c2cc(C#CCc3ccccc3)ccc21 |  |  |  |  |  |  |  |  |  | 
5 |  |  |  |  | Cc1ccc(CSc2nc(O)c3c(n2)CCC3)cc1 | < 10 | > 10 |  | Dose-dependent effect | < 10 |  | 20 |  | < 10 | 59
